A selection: hits, their analogues and other compounds. The true share with any hit is near 1.2%.
S1P4 antagonist: S1P4 receptor antagonists, primary screen, cell-based; Sphingosine 1-phosphate receptor 4 (Homo sapiens), O95977; S1P4-expressing cells, antagonist mode, reporter read-out; inhibition, % at 4.98 µM; hit rate 0.26% among 220,000; AID 1510, 2009; in the data active = inhibition above about 29%
Target sequence (O95977 whole entry, looked up): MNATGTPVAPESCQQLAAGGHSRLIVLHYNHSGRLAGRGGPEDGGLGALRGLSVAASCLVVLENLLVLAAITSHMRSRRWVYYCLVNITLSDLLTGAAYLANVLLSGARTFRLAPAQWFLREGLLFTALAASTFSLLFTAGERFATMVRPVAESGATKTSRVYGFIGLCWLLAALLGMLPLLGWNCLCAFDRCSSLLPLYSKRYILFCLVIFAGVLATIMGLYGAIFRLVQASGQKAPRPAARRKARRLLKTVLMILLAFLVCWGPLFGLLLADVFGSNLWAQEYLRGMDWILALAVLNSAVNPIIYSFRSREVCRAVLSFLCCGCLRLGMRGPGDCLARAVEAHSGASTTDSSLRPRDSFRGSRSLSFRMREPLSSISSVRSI
Biofilm kill mix: clotrimazole potentiators killing C. albicans biofilm, primary screen, 4-compound mixtures; C. albicans biofilm persisters + clotrimazole, fluorescence viability; primary screen in compound mixtures of four per well; inhibition, % at 7.6 µM; hit rate 0.02% among 120,000; AID 1242, 2008;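 active = inhibition above 30.3% in the primary screen of four-compound pools, then above 30% when the compound was retested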;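 also: compounds exposed to preformed 24 h biofilms for 48 h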
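Probe or stimulus – Clotrimazole 50 µg/mL co-treatment · System – C. albicans biofilms · Schedule – 24 h biofilm formation, then 48 h compound exposure, 37 °C · Evaluation – percent inhibition of biofilm viability · Technique – 2-h Alamar Blue fluorescence, 535/590 nm excitation/emission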
S1P3 antag: S1P3 receptor antagonists, primary screen, cell-based; Sphingosine 1-phosphate receptor 3 (Homo sapiens), Q99500; CHO S1P3 NFAT-BLA reporter, FRET fluorescence, antagonist mode; inhibition, % at 4.98 µM; hit rate 0.27% among 170,000; AID 485, 2006;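 active = inhibition above the plate cutoff, the mean inhibition of test wells on that plate plus 3 SD, cut at about 28% in these data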;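 also: cells challenged with S1P at its EC80 of 0.8 µM; blue over green emission ratio from cleaved BLA substrate after 4 h stimulation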
Target sequence (Q99500 whole entry, looked up): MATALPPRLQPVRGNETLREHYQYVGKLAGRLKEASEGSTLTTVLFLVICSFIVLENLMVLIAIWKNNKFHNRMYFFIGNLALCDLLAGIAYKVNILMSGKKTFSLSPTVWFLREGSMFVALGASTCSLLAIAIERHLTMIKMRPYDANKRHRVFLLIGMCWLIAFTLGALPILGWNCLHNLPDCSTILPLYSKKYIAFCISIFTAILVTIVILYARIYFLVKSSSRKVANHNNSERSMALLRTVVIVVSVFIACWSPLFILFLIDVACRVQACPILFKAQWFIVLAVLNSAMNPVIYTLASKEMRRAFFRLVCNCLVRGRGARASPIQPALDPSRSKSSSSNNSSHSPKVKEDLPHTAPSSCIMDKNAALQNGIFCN
Rad51 HR inh: human RAD51 strand exchange inhibitors, primary screen, biochemical, fluorescence | DNA repair protein RAD51 homolog 1 (Homo sapiens), Q06609 | hRad51 DNA strand exchange, fluorescence dequenching | inhibition, % at 10 µM | hit rate 0.085% among 200,000;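 active = inhibition above 40% at the single screening dose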
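Material: human Rad51–ssDNA filaments; Probe or stimulus: labelled 47-mer dsDNA for strand exchange; Doses: single 10 µM dose; Incubation: 37 °C 15-min filament assembly, 30-min compound preincubation, 15-min exchange; Technique: FRET fluorescence dequenching, excitation 485 nm, emission 520 nm; Measure: Fluorescence-based percent inhibition, control- and blank-normalised; Benchmarks: plate control and blank wells.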
HMGR II inh: inhibitors of E. faecalis class II HMGR, primary screen, biochemical, Enterococcus faecalis | hit rate 0.41% among 190,000 | inhibition, % at 10 µM | purified E. faecalis HMGR, NADPH absorbance 340 nm kinetic | AID 1066, 2008;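 active = inhibition above a set limit, the median over all tested compounds plus 3 SD, cut at about 9.5% in these data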;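 also: enzyme runs in reverse so mevalonate oxidation gives rising NADPH absorbance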
S1P4 agonist: S1P4 receptor agonists, primary screen, cell-based; Sphingosine 1-phosphate receptor 4 (Homo sapiens), O95977; S1P4-expressing cell line, agonist reporter assay; activation, % at 4.98 µM; hit rate 0.35% among 220,000; in the data active = activation above about 11%
Each line names hits and unclear results; the compound was inactive in the other large screens.

CCOC(=O)CC1C(=O)NCCN1S(=O)(=O)c1ccc(C)cc1 (stereo not drawn)	none
COc1ccc(N2CCN(C(CNC(=O)C(=O)NCCCn3ccnc3)c3cccnc3)CC2)cc1 (stereo not drawn)	none
COc1ccc(CC(=O)Nc2cccc(SC)c2)cc1	none
Cc1ccc(S(=O)(=O)NNC(=O)C(=O)NNS(=O)(=O)c2ccc(C)cc2)cc1	none
CCN1C(=O)/C(=C\N(C)C)c2ccccc21	HMGR II inh 11 (no result: S1P3 antag)
Cc1ccc(N2CCN(C(=O)c3cc(C(=O)c4ccccc4C)c[nH]3)CC2)c(C)c1	Rad51 HR inh 43
CNS(=O)(=O)c1ccc(NC(=O)C(CCSC)NC(N)=O)cc1 (stereo not drawn)	none (no result: Biofilm kill mix)
CN(C)/C=C(/C(=O)c1ccccc1)n1cncn1	none
Cc1ccc(S(=O)(=O)NNC(=O)CCCCC(=O)NNS(=O)(=O)c2ccc(C)cc2)cc1	HMGR II inh 13
N=c1c(C(=O)NCc2ccccc2)cc2c(=O)n3ccccc3nc2n1CCCN1CCOCC1	none (no result: S1P4 antagonist, Biofilm kill mix, Rad51 HR inh, HMGR II inh, S1P4 agonist)
CC(C)c1ccc[n+](-c2nc([O-])sc2C=O)c1	none (no result: Rad51 HR inh, HMGR II inh)
Cc1ccc[n+](-c2nc([O-])sc2C=O)c1	S1P4 agonist 81
COC(=O)C1C(=O)C2=C(CC1C)NC(C)=C(C(=O)OC1CCCCC1)C2c1ccc(N(C)C)cc1 (stereo not drawn)	none (no result: Biofilm kill mix, S1P3 antag)
CCOc1ccc(S(=O)(=O)N(C)CCO)cc1-c1nc2c(C(C)(C)C)nn(C)c2c(=O)[nH]1	HMGR II inh 25 (no result: Biofilm kill mix, S1P3 antag, Rad51 HR inh)
O=C(c1ccccc1Sc1ccc([N+](=O)[O-])cc1Cl)N1CCOCC1	Rad51 HR inh 45
CCOc1ccc(OCC)c(NC(=O)C2CCN(c3ncccn3)CC2)c1	Rad51 HR inh 42 (no result: Biofilm kill mix)
O=C(Cc1cccs1)Nc1ccon1	S1P3 antag 94 (no result: Biofilm kill mix)
Cn1c(Cn2cnc([N+](=O)[O-])n2)nnc1SCC(=O)Nc1cccc(Cl)c1	none
Cc1cccc2c(=O)cc(C)n(CC(N)=O)c12	none (no result: HMGR II inh)
Cc1cc(=O)[nH]c(N/N=C/c2ccc(C)o2)n1	none (no result: Rad51 HR inh)
CN(C)c1ccc(-n2cccc2)cc1	none (no result: HMGR II inh)
Brc1c(NC2=NCCN2)ccc2nccnc12	HMGR II inh 18
CCOC(=O)C1CCCN(S(=O)(=O)c2ccc(OC)cc2)C1 (stereo not drawn)	Rad51 HR inh 46 (no result: Biofilm kill mix, S1P3 antag)
CN1CCN(S(=O)(=O)c2ccc(NC(=O)c3cccc(S(=O)(=O)N4CCCC4)c3)cc2)CC1	none (no result: Biofilm kill mix)
CCN1C(=O)/C(=C/N(C)C)c2ccccc21	none (no result: Biofilm kill mix)
O=C(C1=NN(c2ccccc2)C2C(=O)N(c3cccc(Cl)c3)C(=O)C12)c1ccccc1 (stereo not drawn)	S1P3 antag 28 (no result: Rad51 HR inh)
Cc1ccc(C(=O)Nc2nccc(-c3cccs3)n2)cc1	none (no result: Biofilm kill mix, S1P3 antag)
CCNC(=O)NC(=O)CSc1nc2ccccc2n1CC(C)C	none (no result: Biofilm kill mix, S1P3 antag)
CCOC(=O)c1c(CN(CC)CC)oc2cc(Br)c(O)cc12	none (no result: Biofilm kill mix)
COc1cccc(CC(=O)Nc2nc(-c3cc(OC)ccc3OC)cs2)c1	HMGR II inh 12
CCC(=O)OCc1c(C(F)(F)F)nn(C)c1Sc1ccc(Cl)cc1	none (no result: Biofilm kill mix, S1P3 antag)
CCOc1cc(NC(=O)c2ccccn2)c(OCC)cc1NC(=O)c1ccc(C)cc1	HMGR II inh 13
O=C(CCC1CCCCC1)NCc1ccncc1	S1P3 antag 82 (no result: Biofilm kill mix)
Cc1ccc(-n2c(Cl)c(Cl)nc(Cl)c2=O)cc1	S1P4 antagonist 76
Cc1ccc(NC(=S)NC(=O)CC2CC(C)(C)OC2=O)cc1 (stereo not drawn)	HMGR II inh 28 (no result: Rad51 HR inh)
Cc1ccc(NC(=O)C(=O)NCCN2CCN(C(=O)C(c3ccccc3)c3ccccc3)CC2)cc1	none (no result: Biofilm kill mix, S1P3 antag)
O=C(CC1Nc2ccccc2NC1=O)NCc1cccnc1 (stereo not drawn)	S1P3 antag 102 (no result: Biofilm kill mix, Rad51 HR inh)
NC(=O)C1(N2CCCCC2)CCN(c2nc(-c3ccc(Br)cc3)cs2)CC1	none (no result: Biofilm kill mix, S1P3 antag)
CC(C)(C)C(=O)/C(=C\c1ccc([N+](=O)[O-])cc1)n1cncn1	S1P4 antagonist 55 (no result: S1P3 antag)
CCOC(=O)C1CCCN(C(=O)C2CCN(S(=O)(=O)c3cccs3)CC2)C1 (stereo not drawn)	none (no result: Biofilm kill mix, S1P3 antag)
CCCC(C)NC(=O)c1ccc(F)cc1 (stereo not drawn)	none (no result: Biofilm kill mix, S1P3 antag)
COc1ccc(NC(=O)CSc2nnc(CCC(=O)O)c(=O)n2N)cc1	none
COC(=O)c1ccccc1OCCOc1ccccc1C(=O)OC	none (no result: Biofilm kill mix, S1P3 antag)
CC(=O)NC(Cc1cccc(C)c1)C(=O)NC1CCN(c2ncccc2[N+](=O)[O-])CC1 (stereo not drawn)	none
CC(=O)NC(Cc1cccc(F)c1)C(=O)NC1CCN(c2ncccc2[N+](=O)[O-])CC1 (stereo not drawn)	HMGR II inh 16
Cc1nc(N)sc1C(=O)N/N=C/c1ccco1	none
CO/N=C/NC(=O)C1=NOC(CNc2ncc(C(F)(F)F)cc2Cl)C1 (stereo not drawn)	none (no result: Biofilm kill mix, S1P3 antag)
CCc1ccc(CN(C)CC(=O)Nc2ccc3c(c2)CCC3)cc1	none
O=C1C2C3C=CC(CO)(O3)C2C(=O)N1c1ccccc1-c1ccccc1 (stereo not drawn)	S1P4 antagonist 31 (no result: Biofilm kill mix)
N=c1c(C(=O)NCc2ccc(F)cc2)cc2c(=O)n3ccccc3nc2n1CCCN1CCOCC1	S1P4 agonist 14 (no result: Biofilm kill mix)
COc1ccc(OC)c(NC(=O)c2ccccc2NS(=O)(=O)c2cccc3cccnc23)c1	Rad51 HR inh 56 (no result: Biofilm kill mix, S1P3 antag)
NC(=S)Nc1nccc(-c2cccs2)n1	Rad51 HR inh 41
O=C(CCC1CCCCC1)NCc1ccc(F)cc1	none
Clc1cccc(CN2CCC(Cc3ccccc3)CC2)c1	HMGR II inh 14 (no result: Biofilm kill mix, S1P3 antag)
CN(C)C1=C(Cl)C(=O)N(c2ccc(Cl)c(Cl)c2)C1=O	none (no result: HMGR II inh)
Cc1ccnc(N/N=C/c2ccccc2)n1	none
O/C(=C\Sc1nnc(Cc2ccccc2)o1)c1ccc(Br)cc1	S1P3 antag 81 (no result: Biofilm kill mix)
Cc1ccc(CN(C)CC(=O)Nc2ccc3c(c2)CCC3)cc1	HMGR II inh 14
Cc1cc(C)cc(Nc2c(F)c(F)c(F)c(F)c2C(=O)O)c1	HMGR II inh 9.6
CN(C)S(=O)(=O)c1cccc(C(=O)Nc2ccc(S(=O)(=O)N3CCCC3)cc2)c1	HMGR II inh 14
CCC(=O)OCc1c(C(F)(F)F)nn(C)c1Sc1ccc(F)cc1	S1P4 agonist 11 (no result: Biofilm kill mix, S1P3 antag)
COc1c(F)c(F)c(C(=O)O)c(Nc2cccc(C)c2)c1F	none
O=C(Oc1ccc(Br)cc1C(=S)N1CCCCC1)c1cc([N+](=O)[O-])cc([N+](=O)[O-])c1	none (no result: Biofilm kill mix, S1P3 antag)
CNCc1nc2ccccc2[nH]1	HMGR II inh 13
Oc1ccc(Cl)cc1C1=Nc2ccccc2N=C(c2ccco2)C1	none (no result: S1P3 antag)
COc1ccc(C)cc1NC(=O)c1cnc2scc(C)n2c1=O	none (no result: Biofilm kill mix)
CSc1cccc(NCc2ccc([N+](=O)[O-])cc2)c1	none
O=C(O[C@@H]1Cc2c(O)cc(O)cc2O[C@@H]1c1cc(O)c(O)c(O)c1)c1cc(O)c(O)c(O)c1	HMGR II inh 14 (no result: Biofilm kill mix)
